This is a sample that favours compounds with a hit; in the whole collection about 3.5% have one here.
pPAFAH inh = pPAFAH (human) enzyme inhibition; Q13093; recombinant pPAFAH, FP-rhodamine probe fluorescence polarization; inhibition, % at 3.39 µM; actives 1.5% (n = 330,000); AID 463082;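 active = inhibition above the mean inhibition across the screen plus 3 SD, cut at about 25% in these data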;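 note: inhibitors block binding of the rhodamine activity-based probe so polarization drops; 0% = enzyme with DMSO and 100% = wells lacking pPAFAH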
Target sequence (Q13093 whole entry, looked up): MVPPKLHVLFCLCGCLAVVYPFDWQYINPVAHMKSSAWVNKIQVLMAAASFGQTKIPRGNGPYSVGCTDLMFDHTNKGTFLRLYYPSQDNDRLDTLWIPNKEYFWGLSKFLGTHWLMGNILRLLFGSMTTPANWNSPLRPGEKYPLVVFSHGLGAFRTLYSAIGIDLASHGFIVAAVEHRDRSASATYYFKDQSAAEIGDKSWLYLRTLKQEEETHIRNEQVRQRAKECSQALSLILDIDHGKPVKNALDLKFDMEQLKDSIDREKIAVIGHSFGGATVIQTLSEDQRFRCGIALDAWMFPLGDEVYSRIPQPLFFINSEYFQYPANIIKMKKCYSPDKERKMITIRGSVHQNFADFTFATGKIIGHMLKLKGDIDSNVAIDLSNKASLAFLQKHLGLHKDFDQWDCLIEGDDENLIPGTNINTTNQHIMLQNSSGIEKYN
PAFAH2 inh = PAFAH2 (human) inhibition. recombinant PAFAH2, FP-rhodamine activity probe, fluorescence polarization. inhibition, % at 3.39 µM. actives 0.99% (n = 340,000). AID 492956;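 active = inhibition above the mean over all tested compounds plus 3 SD, cut at about 30% in these data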;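 note: inhibitors block probe labeling of enzyme so polarization drops; 0% = enzyme with DMSO and 100% = wells lacking PAFAH2 protein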
Apaf-1 inh = inhibitors of human Apaf-1 apoptosome; AID 489030; actives 0.71% (n = 330,000); reconstituted apoptosome caspase-3 activity, DEVD-Rh110 fluorescence; inhibition, % at 20 µM; O14727; active = inhibition of at least 40% at 20 µM;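 note: plate controls were DMSO wells for no effect and DEVD-CHO caspase inhibitor wells for full effect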
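Material: reconstituted apoptosome with Apaf-1, cytochrome c, caspase-9, procaspase-3, dATP / Buffer or medium: pH 7.5 Hepes buffer with CHAPS, BSA, DTT / Also added: cytochrome c with DEVD-Rh110 / Schedule: compound with Apaf-1, dATP, procaspase-3 30 min, then 50 min reaction, room temperature / Technique: rhodamine 110 fluorescence at Ex 480/Em 540 nm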
PAFAH1B3 FP inh = inhibitors of human PAFAH1B3. actives 0.28% (n = 340,000). Q15102. inhibition, % at 3.39 µM. recombinant PAFAH1B3, FP-rhodamine probe, fluorescence polarization. AID 492972;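 active = inhibition above the screen-wide average of all tested compounds plus 3 SD, cut at about 25% in these data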;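 note: 0% = enzyme with DMSO only and 100% = wells lacking PAFAH1B3 protein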
Target sequence (Q15102 whole entry, looked up): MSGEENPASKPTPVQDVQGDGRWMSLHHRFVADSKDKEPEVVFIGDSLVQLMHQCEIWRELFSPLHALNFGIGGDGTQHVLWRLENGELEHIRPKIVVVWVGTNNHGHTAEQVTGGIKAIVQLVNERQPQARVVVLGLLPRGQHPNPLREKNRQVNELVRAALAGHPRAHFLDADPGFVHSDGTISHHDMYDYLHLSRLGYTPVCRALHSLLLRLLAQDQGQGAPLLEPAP
PREPL inhibitor = human PREPL enzyme inhibition; inhibition, % at 5.96 µM; Q4J6C6; actives 0.68% (n = 320,000); recombinant PREPL, fluorescence polarization activity-based probe; in the data active = inhibition above about 43%;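 note: 0% = enzyme with DMSO and 100% = wells lacking enzyme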
PAFAH1B2 inh = PAFAH1B2 (human) inhibition; P68402; actives 1.2% (n = 340,000); recombinant PAFAH1B2, FP-rhodamine activity probe, fluorescence polarization; inhibition, % at 3.39 µM;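 active = inhibition above the mean of all tested compounds plus 3 SD, cut at about 24% in these data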;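 note: 0% = enzyme with DMSO and 100% = wells lacking PAFAH1B2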
pPAFAH FP conf = confirmation of human plasma PAF acetylhydrolase (pPAFAH) inhibitors; shares compounds with pPAFAH inh; recombinant pPAFAH, FP-Rh probe fluorescence polarization; inhibition, % at 3.39 µM; actives 72% (n = 2,300); AID 463230;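 active = mean inhibition of the triplicate above the hit cutoff set for the earlier primary screen, cut at about 25% in these data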;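 note: 0% = enzyme with DMSO and 100% = wells lacking pPAFAH enzyme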
Numbers without * were called inactive; . = no result given.

SMILES | pPAFAH inh | PAFAH2 inh | Apaf-1 inh | PAFAH1B3 FP inh | PREPL inhibitor | PAFAH1B2 inh | pPAFAH FP conf
Cc1c(NC(=S)N/N=C/c2cc([N+](=O)[O-])ccc2O)c(=O)n(-c2ccccc2)n1C | 47* | 23 | -9 | 25 | 15 | 19 | 17
CCNC(=O)c1ccc(C23CC4CC(CC(C4)C2)C3)o1 | 6 | 2 | 8 | 4 | -1 | 12 | .
CC(=O)C1CCC2C3CCC4CC(=O)CCC4(C)C3C(C)(O)CC12C (centres undefined) | . | -3 | . | 11 | . | 1 | .
COc1cccc(Nc2ccccc2C(=O)O)c1 | -1 | 8 | 14 | 3 | 7 | 2 | .
CSc1ccc(COC(=O)c2cc([N+](=O)[O-])ccc2N2CCOCC2)cc1 | 40* | 1 | 14 | 0 | 31 | 8 | 42*
CC(=O)Oc1ccc(C(=O)Cc2ccc3ccccc3n2)c(O)c1C | 2 | 8 | -2 | 13 | -4 | 0 | .
COc1cc(/C=N/NC(=O)c2ccc(CN3C(=O)c4cccc5cccc3c45)cc2)cc(OC)c1O | 38* | -14 | -2 | 19 | 28 | 9 | 20
C/C(CCS(=O)(=O)c1ccccc1)=N/O | -1 | 5 | 10 | 8 | 12 | 1 | .
CCN(CC)c1ccc(NS(=O)(=O)c2ccc(-c3ccc(=O)[nH]n3)o2)c(C)c1 | 68* | 10 | 7 | 2 | 10 | 6 | 50*
Cc1ccccc1-c1n[nH]c(=S)n1/N=C/C=C/c1ccco1 | 45* | 7 | 0 | 5 | 6 | 4 | 9
Clc1ccc(-c2nnc(N3CCCC3)nn2)cc1 | 50* | -2 | -10 | 2 | 4 | -1 | 7
COc1cc([N+](=O)[O-])ccc1-c1ccc(/C=N/NC(N)=O)o1 | 67* | -1 | 14 | 8 | 11 | 0 | -5
O=C1CCC/C(=N\NC(=O)COc2ccc(Cl)cc2)C1 | 3 | 8 | -6 | 1 | 19 | 0 | .
COc1ccc(C(=O)O)cc1NCc1cccnc1 | -11 | -4 | 9 | 16 | -1 | 4 | .
Cc1cccc(N=C2NC(=O)/C(=C/C=C/c3ccco3)S2)c1 | 50* | 32* | . | 27* | 26 | 10 | 25*
Oc1c(Br)cc(Br)c(/C=N/n2c(-c3ccccc3)n[nH]c2=S)c1Br | 42* | 31* | 26 | 1 | -8 | 9 | 53*
O=C(CN(CC1CCCO1)C(=O)CNS(=O)(=O)c1ccccc1)NCc1ccc(F)cc1 (centres undefined) | 15 | 7 | -5 | 6 | -3 | 2 | .
CCCCn1c(SCC(=O)c2ccc(O)c(O)c2)nc2ccsc2c1=O | 42* | 28 | 12 | 2 | 31 | 15 | 88*
COc1ccc(C(=O)N/C(=C\c2cn(S(=O)(=O)N(C)C)c3ccccc23)C(=O)NCCCN2CCOCC2)cc1 | 6 | 7 | 3 | 11 | -2 | 3 | .
C=CCn1c(SCC(=O)c2ccc(O)c(O)c2)nnc1-c1cccnc1 | 50* | 24 | -5 | 7 | 20 | 4 | 19
O=C(CN1CCN(S(=O)(=O)c2ccc(F)cc2)CC1)NC1CCCC1 | 1 | 3 | -2 | 3 | 8 | 11 | .
CN1C(C(=O)NCc2ccco2)=CC(c2ccc(F)cc2)=NS1(=O)=O | 67* | 3 | -1 | -7 | 4 | -7 | 10
COc1cc(N2C(=O)NC3CC2(C)Oc2ccccc23)cc(OC)c1OC (centres undefined) | 35* | -5 | 0 | 9 | 12 | 4 | 2
O=C(O)C1Nc2c(Cl)cc(Cl)c(Cl)c2C2C=CCC12 (centres undefined) | 41* | 55* | . | 9 | 7 | 11 | 33*
CC(=O)Nc1cccc2ncccc12 | 55* | 0 | -9 | 3 | -3 | -1 | 7
SMILES | pPAFAH inh | PAFAH2 inh | Apaf-1 inh | PAFAH1B3 FP inh | PREPL inhibitor | PAFAH1B2 inh | pPAFAH FP conf
CC(NC(=O)c1ccccc1)c1nnc(SCC(=O)NC2CCCC2)n1C (centres undefined) | -2 | -1 | -1 | 9 | 11 | 0 | .
Cc1[nH]n(-c2nc(-c3ccccc3F)cc(=O)[nH]2)c(=O)c1CCO | 41* | 3 | -10 | -3 | 0 | 2 | 6
N#Cc1cnc(Oc2ccc(Cl)cc2)nc1N | 4 | -8 | 6 | 7 | 18 | 4 | .
Cc1ccc(S(=O)(=O)c2c(N)n(CCC(C)C)c3nc4ccccc4nc23)cc1 | -8 | -7 | 19 | 14 | 0 | 0 | .
O=C(Oc1ccc(-c2ccccc2)cc1)N1CCCCC1 | 44* | 0 | 7 | 3 | -4 | 6 | 81*
Cc1ccc(NS(=O)(=O)c2ccc(Cl)c(N=Nc3c(O)[nH]c(=O)[nH]c3=O)c2)cc1Cl | 89* | 41* | 6 | 26* | 32 | 16 | 89*
N#CC1(Nc2ccc(Br)cc2)CCCC1 | . | -1 | . | 1 | . | 6 | .
COc1ccc(C(=O)NCC(C)NC(=O)c2ccc(OC)c(Br)c2)cc1Br (centres undefined) | 1 | . | -6 | . | -2 | . | .
O=C(COC(=O)CNC(=O)c1ccccc1)Nc1ccc(F)c([N+](=O)[O-])c1 | 37* | 1 | -5 | 6 | 4 | -1 | 5
Nn1c(-c2ccco2)n[nH]c1=S | 0 | -2 | -33 | 6 | 7 | -3 | .
O=C(O)CN1CCN(Cc2ccccc2F)C1=O | 58* | 3 | 2 | 5 | 4 | 1 | 2
CN(Cc1ccc(-n2cccn2)cc1)C(=O)c1cnn2c1NC(c1ccco1)CC2C(F)(F)F (centres undefined) | . | -2 | . | -2 | . | 0 | .
Cc1cc(C(=O)OCC(=O)N2CC(=O)Nc3ccccc32)c(C)n1-c1ccc(F)cc1 | 37* | 2 | 1 | 0 | -27 | -2 | 30*
CC(=O)c1sc(NC(=O)CN2C(=O)C3CC=CCC3C2=O)nc1-c1ccccc1 (centres undefined) | 3 | 9 | 5 | 4 | -10 | 7 | .
CC(C)(C)NC(=O)c1cccc(NC(=O)Cc2cccs2)c1 | 1 | -4 | -13 | 9 | -1 | 0 | .
COc1cc2c(cc1OC)CN(CC(=O)Nc1ccc(C)c(C)c1)CC2 | 6 | 3 | 13 | 14 | 20 | 7 | .
COc1ccc(/C=N\NC(=O)c2cc(O)c(O)c(O)c2)cc1COc1ccc(C(=O)OCC(C)C)cc1 | 85* | 31* | 26 | 26* | 15 | 13 | 87*
O=C(O)c1[nH]c2ccccc2c1NS(=O)(=O)Cc1ccccc1 | 38* | -2 | -10 | -2 | 0 | 7 | 6

Source: PubChem
